# Experimental data from different studies.
# Compare with care: the assays were run in different laboratories.
# Target: Casein kinase I isoform gamma-3 (CSNK1G3, Homo sapiens, UniProt Q9Y6M4)
Compound,assay,setting,endpoint,result
N#CC1(c2ccccn2)CCN(Cc2cc(C(=O)O)c(=O)n3ccccc23)CC1,"cell-free assay, competition with immobilised ligand",1 µM,remaining binding,93%
CC(C)(C)c1cc(C=C(C#N)C#N)cc(Br)c1O,"enzyme activity, inhibitor",0.5 µM,remaining activity,85.8%
Cn1cncc1[C@@](O)(COc1ccc(C#N)cc1-c1ccc(OC(F)(F)F)cc1)c1ccc(C#N)cc1,"cell-free assay, competition with immobilised ligand",1 µM,remaining binding,100%
O=c1[nH]c2ccccc2n1C1CCN(Cc2ccc(-c3[nH]c4cc5ncnc5cc4nc3-c3ccccc3)cc2)CC1,cell-free assay,0.5 µM,remaining signal,96.5%
Cn1cc(-c2cccc(N3CCc4c(sc5c4CC(C)(C)C5)C3=O)c2CO)cc(Nc2ccncn2)c1=O,"enzyme activity, inhibitor",1 µM,inhibition,-1%
COc1cc(Nc2ncc(F)c(Nc3ccc4c(n3)NC(=O)C(C)(C)O4)n2)cc(OC)c1OC,"binding, competition with immobilised ligand",10 µM,inhibition,0%
COc1ncccc1-c1cnn2ccc(N3CCN(C(=O)OC(C)C)CC3)nc12,"binding, competition with immobilised ligand",1 µM,remaining binding,92%
Cn1cc(-c2cc(F)cc(N3CCn4c(cc5c4CCCC5)C3=O)c2CO)cc(Nc2ccc(N3CCN(C4COC4)CC3)cn2)c1=O,"enzyme activity, inhibitor",0.1 µM,inhibition,7%
Cc1nn(C)cc1-c1nc2c(N3CCN(Cc4ccc(Cl)cc4)CC3)c(Cl)cnc2[nH]1,"binding, competition with immobilised ligand",1 µM,remaining binding,100%
